Key:
Rattus norvegicus [1] = experiment: Antihypertensive activity expressed as change in mean arterial blood pressure (MABP) in spontaneously hypertensive rats (SHR),at 0.5-2h after 30 mg/kg oral administration; assay type: functional, Artery
Summary of the method: (§1)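 Adult male SHR, catheter implanted in carotid artery or abdominal aorta under anesthesia at least 24 h before dosing. Baseline pressure recorded 1-1.5 h. Compound given orally at 30 mg/kg as solution or suspension in 0.5% Tween 80/distilled H2O (v/v) or other vehicle. MABP read at 0.5, 1, 1.5, 2, 3, 4, 5 and 6 h. Average percent change from predose calculated per period. Paired one-tailed t test, p < 0.05. n = 3-6 rats unless noted.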

Oryctolagus cuniculus = organism: Oryctolagus cuniculus; experiment: Calcium channel-blocking activity by determined by ability to antagonize calcium-induced contractions of isolated rabbit aortic strips; assay type: functional; conditions: Aorta, read-out: pA2 (converted)
Summary of the method: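 Rabbit aortic strips were bathed in turn in CaCl2-containing buffer, CaCl2-free buffer, then depolarizing (KCl) CaCl2-free buffer. Cumulative CaCl2 addition induced contractions, recorded with force-displacement transducers. Responses were compared without and with 1–100 nM test compound. pA2 was calculated by the Van Rossum method from at least three tissues.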

Rattus norvegicus [2] = experiment: Antihypertensive activity expressed as change in mean arterial blood pressure (MABP) in spontaneously hypertensive rats (SHR), at 3-6h after 30 mg/kg oral administration; assay type: functional, Artery; summary of the method: as §1

Structure (SMILES) | Change (Rattus norvegicus [1]) [%] | Kb (Oryctolagus cuniculus) [nM] | Change (Rattus norvegicus [2]) [%]
Cc1cccc(C)c1NC(=O)CN1CCN(CCCC(c2ccc(F)cc2)c2ccc(F)cc2)CC1 [LIDOFLAZINE] | -9 | 31.6 | -9
COC(=O)C1=C(C)NC(C)=C(C(=O)OC)C1c1ccccc1[N+](=O)[O-] [NIFEDIPINE] | -30 | 0.158 | -35
COc1ccc(CCN(C)CCCC(C#N)(c2ccc(OC)c(OC)c2)C(C)C)cc1OC (centres undefined) [VERAPAMIL] | -19 | 10 | -22

Source: ChEMBL document CHEMBL1125890, “Synthesis, calcium-channel-blocking activity, and antihypertensive activity of 4-(diarylmethyl)-1-[3-(aryloxy)propyl]piperidines and structurally related compounds” (J Med Chem, 1991)
